ChEMBL document CHEMBL2384936, “Synthesis and evaluation of antimicrobial activity of hydrazones derived from 3-oxido-1H-imidazole-4-carbohydrazides” (Eur J Med Chem, 2013)
Converted amounts (≈) assume the structure as drawn. The source made the active and inactive calls. The calls are words filed in the database; no cut-off is given here.

Legend:
Proteus vulgaris = assay: Antibacterial activity against Proteus vulgaris ATCC 49990 assessed as growth inhibition at 1 to 600 ug/mL after 18 hrs by broth microdilution method; type: functional, organism-based
Pseudomonas aeruginosa = assay: Antibacterial activity against Pseudomonas aeruginosa NCTC 6249 assessed as growth inhibition at 1 to 600 ug/mL after 18 hrs by broth microdilution method; type: functional, organism-based
Staphylococcus aureus [1] = assay: Antibacterial activity against Staphylococcus aureus ATCC 29213 assessed as growth inhibition at 1 to 600 ug/mL after 18 hrs by broth microdilution method; type: functional, organism-based
Procedure, shortened: (§1)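 Frozen stocks (-80 °C, tryptic soy broth with 15% glycerol); S. aureus subcultured on blood agar and identified by catalase, coagulase and clumping factor. Inoculum at 0.5 McFarland. DMSO-dissolved compounds 1–600 µg/mL in Mueller–Hinton broth, 37 °C 18 h, OD600 read with and without compound. MIC = lowest concentration preventing growth; triplicates, per CLSI.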

[2] = test system: Staphylococcus epidermidis; assay: Antibacterial activity against Staphylococcus epidermidis ATCC 12228 assessed as growth inhibition at 1 to 600 ug/mL after 18 hrs by broth microdilution method; type: functional, organism-based
Staphylococcus aureus [3] = assay: Antibacterial activity against Staphylococcus aureus ATCC 6538 assessed as growth inhibition at 1 to 600 ug/mL after 18 hrs by broth microdilution method; type: functional, organism-based; procedure, shortened: as §1
Enterococcus faecalis = assay: Antibacterial activity against Enterococcus faecalis ATCC 29212 assessed as growth inhibition at 1 to 600 ug/mL after 18 hrs by broth microdilution method; type: functional, organism-based
Candida albicans = assay: Antifungal activity against Candida albicans ATCC 10231 assessed as growth inhibition at 1 to 600 ug/mL after 18 hrs by broth microdilution method; type: functional, organism-based
Proteus mirabilis = assay: Antibacterial activity against Proteus mirabilis ATCC 29906 assessed as growth inhibition at 1 to 600 ug/mL after 18 hrs by broth microdilution method; type: functional
Escherichia coli [4] = assay: Antibacterial activity against Escherichia coli NCTC 8192 assessed as growth inhibition at 1 to 600 ug/mL after 18 hrs by broth microdilution method; type: functional, organism-based
Staphylococcus aureus [5] = assay: Bactericidal activity against Staphylococcus aureus isolate C4 derived from naso-pharynx after 18 hrs by broth microdilution method; type: functional; conditions: isolate C4, 18 h
Procedure, shortened: (§2)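 Broth microdilution, then contents of wells without visible growth plated onto Mueller–Hinton agar and incubated 35 °C for 18 h. Triplicates, per CLSI.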

Staphylococcus aureus [6] = assay: Antibacterial activity against Staphylococcus aureus isolate C8 derived from naso-pharynx assessed as growth inhibition after 18 hrs by broth microdilution method; type: functional; conditions: isolate C8, 18 h
Procedure, shortened: (§3)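 Frozen stocks (-80 °C, tryptic soy broth with 15% glycerol); S. aureus subcultured on blood agar and identified by catalase, coagulase and clumping factor. Inoculum at 0.5 McFarland. MIC = lowest concentration preventing growth; triplicates, per CLSI.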

Staphylococcus aureus [7] = assay: Antibacterial activity against Staphylococcus aureus isolate C7 derived from naso-pharynx assessed as growth inhibition after 18 hrs by broth microdilution method; type: functional; conditions: isolate C7, 18 h; procedure, shortened: as §3
Staphylococcus aureus [8] = assay: Bactericidal activity against Staphylococcus aureus isolate D12 derived from ulcer and furuncle after 18 hrs by broth microdilution method; type: functional; conditions: isolate D12, 18 h; procedure, shortened: as §2
Staphylococcus aureus [9] = assay: Bactericidal activity against Staphylococcus aureus isolate F12 derived from ulcer and furuncle after 18 hrs by broth microdilution method; type: functional; conditions: isolate F12, 18 h; procedure, shortened: as §2
Escherichia coli [10] = assay: Antibacterial activity against Escherichia coli NCTC 8192 assessed as growth inhibition after 18 hrs by broth microdilution method; type: functional; procedure, shortened: as §3
Staphylococcus aureus [11] = assay: Antibacterial activity against Staphylococcus aureus isolate D12 derived from ulcer and furuncle assessed as growth inhibition after 18 hrs by broth microdilution method; type: functional; conditions: isolate D12, 18 h; procedure, shortened: as §3
[12] = test system: Staphylococcus epidermidis; assay: Antibacterial activity against Staphylococcus epidermidis ATCC 12228 assessed as growth inhibition after 18 hrs by broth microdilution method; type: functional; conditions: ATCC 12228, 18 h; procedure, shortened: as §3
Staphylococcus aureus [13] = assay: Antibacterial activity against Staphylococcus aureus isolate D14 derived from bone assessed as growth inhibition after 18 hrs by broth microdilution method; type: functional; conditions: isolate D14, 18 h; procedure, shortened: as §3
[14] = test system: Staphylococcus epidermidis; assay: Bactericidal activity against Staphylococcus epidermidis ATCC 12228 after 18 hrs by broth microdilution method; type: functional; conditions: ATCC 12228, 18 h; procedure, shortened: as §2
Staphylococcus aureus [15] = assay: Antibacterial activity against Staphylococcus aureus ATCC 6538 assessed as growth inhibition after 18 hrs by broth microdilution method; type: functional; conditions: ATCC 6538, 18 h
Procedure, shortened: (§4)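 Broth microdilution in Mueller–Hinton broth with 1–600 µg/mL compound added from DMSO stocks. Inoculum adjusted to 0.5 McFarland. Strains stored at -80 °C and subcultured on blood agar before use. Incubation 37 °C for 18 h with OD600 read. MIC taken as the lowest concentration preventing growth, run in triplicate following CLSI. Vancomycin and oxacillin served as controls.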

Staphylococcus aureus [16] = assay: Bactericidal activity against Staphylococcus aureus isolate D17 derived from bone after 18 hrs by broth microdilution method; type: functional; conditions: isolate D17, 18 h; procedure, shortened: as §2
Staphylococcus aureus [17] = assay: Bactericidal activity against Staphylococcus aureus isolate D20 derived from bone after 18 hrs by broth microdilution method; type: functional; conditions: isolate D20, 18 h; procedure, shortened: as §2
Staphylococcus aureus [18] = assay: Antibacterial activity against Staphylococcus aureus isolate D15 derived from bone assessed as growth inhibition after 18 hrs by broth microdilution method; type: functional; conditions: isolate D15, 18 h; procedure, shortened: as §3
Staphylococcus aureus [19] = assay: Antibacterial activity against Staphylococcus aureus ATCC 29213 assessed as growth inhibition after 18 hrs by broth microdilution method; type: functional; conditions: ATCC 29213, 18 h; procedure, shortened: as §4
Staphylococcus aureus [20] = assay: Bactericidal activity against Staphylococcus aureus isolate D14 derived from bone after 18 hrs by broth microdilution method; type: functional; conditions: isolate D14, 18 h; procedure, shortened: as §2
Staphylococcus aureus [21] = assay: Bactericidal activity against Staphylococcus aureus ATCC 29213 after 18 hrs by broth microdilution method; type: functional; conditions: ATCC 29213, 18 h; procedure, shortened: as §2
Staphylococcus aureus [22] = assay: Bactericidal activity against Staphylococcus aureus isolate C19 derived from naso-pharynx after 18 hrs by broth microdilution method; type: functional; conditions: isolate C19, 18 h; procedure, shortened: as §2
Escherichia coli [23] = assay: Bactericidal activity against Escherichia coli NCTC 8192 after 18 hrs by broth microdilution method; type: functional; procedure, shortened: as §2
Staphylococcus aureus [24] = assay: Antibacterial activity against Staphylococcus aureus isolate F7 derived from ulcer and furuncle assessed as growth inhibition after 18 hrs by broth microdilution method; type: functional; conditions: isolate F7, 18 h; procedure, shortened: as §3
Staphylococcus aureus [25] = assay: Antibacterial activity against Staphylococcus aureus isolate C4 derived from naso-pharynx assessed as growth inhibition after 18 hrs by broth microdilution method; type: functional; conditions: isolate C4, 18 h; procedure, shortened: as §3
Staphylococcus aureus [26] = assay: Antibacterial activity against Staphylococcus aureus isolate F12 derived from ulcer and furuncle assessed as growth inhibition after 18 hrs by broth microdilution method; type: functional; conditions: isolate F12, 18 h; procedure, shortened: as §3
Staphylococcus aureus [27] = assay: Bactericidal activity against Staphylococcus aureus isolate D15 derived from bone after 18 hrs by broth microdilution method; type: functional; conditions: isolate D15, 18 h; procedure, shortened: as §2
Staphylococcus aureus [28] = assay: Antibacterial activity against Staphylococcus aureus isolate C19 derived from naso-pharynx assessed as growth inhibition after 18 hrs by broth microdilution method; type: functional; conditions: isolate C19, 18 h; procedure, shortened: as §3
Staphylococcus aureus [29] = assay: Bactericidal activity against Staphylococcus aureus ATCC 6538 after 18 hrs by broth microdilution method; type: functional; conditions: ATCC 6538, 18 h; procedure, shortened: as §2
Staphylococcus aureus [30] = assay: Antibacterial activity against Staphylococcus aureus isolate D20 derived from bone assessed as growth inhibition after 18 hrs by broth microdilution method; type: functional; conditions: isolate D20, 18 h; procedure, shortened: as §3
Staphylococcus aureus [31] = assay: Bactericidal activity against Staphylococcus aureus isolate F1 derived from ulcer and furuncle after 18 hrs by broth microdilution method; type: functional; conditions: isolate F1, 18 h; procedure, shortened: as §2
Staphylococcus aureus [32] = assay: Bactericidal activity against Staphylococcus aureus isolate C7 derived from naso-pharynx after 18 hrs by broth microdilution method; type: functional; conditions: isolate C7, 18 h; procedure, shortened: as §2
Staphylococcus aureus [33] = assay: Bactericidal activity against Staphylococcus aureus isolate F7 derived from ulcer and furuncle after 18 hrs by broth microdilution method; type: functional; conditions: isolate F7, 18 h; procedure, shortened: as §2
Staphylococcus aureus [34] = assay: Antibacterial activity against Staphylococcus aureus isolate D17 derived from bone assessed as growth inhibition after 18 hrs by broth microdilution method; type: functional; conditions: isolate D17, 18 h; procedure, shortened: as §3
Staphylococcus aureus [35] = assay: Bactericidal activity against Staphylococcus aureus isolate C8 derived from naso-pharynx after 18 hrs by broth microdilution method; type: functional; conditions: isolate C8, 18 h; procedure, shortened: as §2
Staphylococcus aureus [36] = assay: Antibacterial activity against Staphylococcus aureus isolate F1 derived from ulcer and furuncle assessed as growth inhibition after 18 hrs by broth microdilution method; type: functional; conditions: isolate F1, 18 h; procedure, shortened: as §3

In the case of `Cc1c(C(=O)NN=C2CCCCC2)[n+]([O-])cn1Cc1ccccc1`, the Activity (Proteus vulgaris) is reported as “inactive”, the Activity (Pseudomonas aeruginosa) is reported as “inactive” and the Activity (Staphylococcus aureus [1]) is reported as “inactive”. For the same molecule, the Activity [2] was “inactive”, the Activity (Staphylococcus aureus [3]) was “inactive” and the Activity (Enterococcus faecalis) was “inactive”. The Activity (Candida albicans) was “inactive”, the Activity (Proteus mirabilis) was “inactive” and the Activity (Escherichia coli [4]) was “inactive”.
For `Cc1c(C(=O)N/N=C/c2ccc(N(C)C)cc2)[n+]([O-])cn1Cc1ccccc1`, the Activity (Proteus vulgaris) was “inactive”, the Activity (Pseudomonas aeruginosa) was “inactive” and the Activity (Staphylococcus aureus [1]) was “inactive”. For the same molecule, the Activity [2] was “inactive”, the Activity (Staphylococcus aureus [3]) was “inactive” and the Activity (Enterococcus faecalis) was “inactive”. The Activity (Candida albicans) was “inactive”, the Activity (Proteus mirabilis) was “inactive” and the Activity (Escherichia coli [4]) was “inactive”.
For `CN[C@H](CC(C)C)C(=O)N[C@H]1C(=O)N[C@@H](CC(N)=O)C(=O)N[C@H]2C(=O)N[C@H]3C(=O)N[C@H](C(=O)N[C@H](C(=O)O)c4cc(O)cc(O)c4-c4cc3ccc4O)[C@H](O)c3ccc(c(Cl)c3)Oc3cc2cc(c3O[C@@H]2O[C@H](CO)[C@@H](O)[C@H](O)[C@H]2O[C@H]2C[C@](C)(N)[C@H](O)[C@H](C)O2)Oc2ccc(cc2Cl)[C@H]1O` [VANCOMYCIN], the MBC (Staphylococcus aureus [5]) was 10 µg/mL (≈ 6.9 µM), the MIC (Staphylococcus aureus [6]) was 75 µg/mL (≈ 51.8 µM) and the MIC (Staphylococcus aureus [7]) was 35 µg/mL (≈ 24.2 µM). The MBC (Staphylococcus aureus [8]) was 75 µg/mL (≈ 51.8 µM), the MBC (Staphylococcus aureus [9]) was 10 µg/mL (≈ 6.9 µM) and the MIC (Escherichia coli [10]) was “inactive”. The MIC (Staphylococcus aureus [11]) was 75 µg/mL (≈ 51.8 µM), the MIC [12] was 3 µg/mL (≈ 2.07 µM) and the MIC (Staphylococcus aureus [13]) was 75 µg/mL (≈ 51.8 µM). For the same molecule, the MBC [14] was 3 µg/mL (≈ 2.07 µM), the MIC (Staphylococcus aureus [15]) was 1.5 µg/mL (≈ 1.04 µM) and the MBC (Staphylococcus aureus [16]) was 75 µg/mL (≈ 51.8 µM). The MBC (Staphylococcus aureus [17]) was 75 µg/mL (≈ 51.8 µM), the MIC (Staphylococcus aureus [18]) was 75 µg/mL (≈ 51.8 µM) and the MIC (Staphylococcus aureus [19]) was 1.5 µg/mL (≈ 1.04 µM). It also gave an MBC (Staphylococcus aureus [20]) of 75 µg/mL (≈ 51.8 µM), an MBC (Staphylococcus aureus [21]) of 3 µg/mL (≈ 2.07 µM) and an MBC (Staphylococcus aureus [22]) of 75 µg/mL (≈ 51.8 µM). The MBC (Escherichia coli [23]) was “inactive”, the MIC (Staphylococcus aureus [24]) was 35 µg/mL (≈ 24.2 µM) and the MIC (Staphylococcus aureus [25]) was 10 µg/mL (≈ 6.9 µM). For the same molecule, the MIC (Staphylococcus aureus [26]) was 10 µg/mL (≈ 6.9 µM), the MBC (Staphylococcus aureus [27]) was 75 µg/mL (≈ 51.8 µM) and the MIC (Staphylococcus aureus [28]) was 75 µg/mL (≈ 51.8 µM). It also gave an MBC (Staphylococcus aureus [29]) of 1.5 µg/mL (≈ 1.04 µM), an MIC (Staphylococcus aureus [30]) of 75 µg/mL (≈ 51.8 µM) and an MBC (Staphylococcus aureus [31]) of 75 µg/mL (≈ 51.8 µM). It also gave an MBC (Staphylococcus aureus [32]) of 35 µg/mL (≈ 24.2 µM), an MBC (Staphylococcus aureus [33]) of 35 µg/mL (≈ 24.2 µM) and an MIC (Staphylococcus aureus [34]) of 75 µg/mL (≈ 51.8 µM). It also gave an MBC (Staphylococcus aureus [35]) of 75 µg/mL (≈ 51.8 µM) and an MIC (Staphylococcus aureus [36]) of 75 µg/mL (≈ 51.8 µM).
